The values that follow come from ChEMBL document CHEMBL5108071, “Potent and Specific Activators for Mitochondrial Sirtuins Sirt3 and Sirt5” (J Med Chem, 2022).

Test [1] concerns the target NAD-dependent protein deacylase sirtuin-5, mitochondrial (Homo sapiens) (UniProt Q9NXA8). Kind of test: Activation of SIRT5 in human CAPAN-1 cells assessed as decrease in GOT1 acetylation at 20 uM incubated for 24 hrs by Western blot analysis. The following applies: filed as activator. (In general: In western blotting, separated proteins are transferred to a membrane and probed.)
Target sequence in this assay (Q9NXA8 whole entry, looked up, the tested form may be a part): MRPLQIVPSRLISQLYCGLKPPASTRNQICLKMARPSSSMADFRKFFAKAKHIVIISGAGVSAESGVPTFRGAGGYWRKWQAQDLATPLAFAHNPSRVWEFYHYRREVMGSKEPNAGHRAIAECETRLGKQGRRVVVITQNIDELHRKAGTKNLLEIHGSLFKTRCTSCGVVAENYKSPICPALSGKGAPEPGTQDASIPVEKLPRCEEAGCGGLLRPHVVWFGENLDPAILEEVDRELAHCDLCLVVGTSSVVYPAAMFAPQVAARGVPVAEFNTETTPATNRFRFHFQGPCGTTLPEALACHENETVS

Test [2] shares this target. Description: Activation of SIRT5 in human S2-013 cells assessed as decrease in GOT1 acetylation at 20 uM incubated for 24 hrs by Western blot analysis. Particulars: filed as activator.
Target sequence in this assay (Q9NXA8 whole entry, looked up, the tested form may be a part): as above
The target is the same in test [3]. Kind of test: Activation of human recombinant SIRT5 assessed as decrease in PDHA1-succinylation at 100 uM by Western blot analysis. The following applies: filed as activator.
Target sequence in this assay (Q9NXA8 whole entry, looked up, the tested form may be a part): as above
Test [4] has the same target. Kind of test: Activation of SIRT5 in human MDA-MB-231 cells assessed as decrease in GLS activity at 50 uM using TMP substrate incubated for 4 to 24 hrs. The following applies: filed as activator, time 4-24 hrs.
Target sequence in this assay (Q9NXA8 whole entry, looked up, the tested form may be a part): as above
The target is the same in test [5]. Kind of test: Activation of N-terminal his-tagged human SIRT5 (34 to 302 residues) expressed in Escherichia coli assessed as fold activation at 10 to 100 uM using CPS1-succ537 as substrate in presence of NAD+. The following applies: filed as activator, dose 10-100 µM. The method in brief:
(§1)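 Coupled enzymatic deacylation assay (nicotinamidase/GDH-coupled, continuous): 1.5 μM recombinant Sirtuin (expressed in E. coli, Ni-NTA purified, tag removed, size-exclusion purified) with 50 μM substrate peptide and 100 μM NAD+, without or with 10 μM or 100 μM 1,4-DHP, 5% final DMSO. Activity expressed relative to no-compound control.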
Target sequence in this assay (Q9NXA8 37-310 limits assumed): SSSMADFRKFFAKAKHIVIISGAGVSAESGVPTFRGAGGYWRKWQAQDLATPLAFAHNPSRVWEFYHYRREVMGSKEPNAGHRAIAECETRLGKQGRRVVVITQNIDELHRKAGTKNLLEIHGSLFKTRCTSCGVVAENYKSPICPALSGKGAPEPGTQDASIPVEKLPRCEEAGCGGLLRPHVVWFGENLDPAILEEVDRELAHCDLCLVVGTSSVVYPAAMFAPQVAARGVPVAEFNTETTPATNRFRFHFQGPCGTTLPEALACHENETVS

The target is the same in test [6]. Kind of test: Activation of N-terminal his-tagged human SIRT5 (34 to 302 residues) expressed in Escherichia coli assessed as desuccinylation of substrate at 100 uM using CPS1-succ537 as substrate in presence of NAD+ by Mass spectrometry analysis. Particulars: filed as activator. The procedure, abridged: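 MS-based desuccinylation assay: same components as coupled assay (1.5 μM Sirt5, 50 μM CPS1-succK537 peptide, 100 μM NAD+, 5% DMSO) but in 50 mM Na-phosphate pH 7.8 with 0.05 μg/μL PNCA to remove nicotinamide; compound at 100 μM; product and substrate peptides quantified by mass spectrometry.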
Target sequence in this assay (Q9NXA8 37-310 limits assumed): as above

The target in test [7] is T1, NAD-dependent protein deacetylase sirtuin-3, mitochondrial (Homo sapiens) (UniProt Q9NTG7).
T1 sequence (whole entry): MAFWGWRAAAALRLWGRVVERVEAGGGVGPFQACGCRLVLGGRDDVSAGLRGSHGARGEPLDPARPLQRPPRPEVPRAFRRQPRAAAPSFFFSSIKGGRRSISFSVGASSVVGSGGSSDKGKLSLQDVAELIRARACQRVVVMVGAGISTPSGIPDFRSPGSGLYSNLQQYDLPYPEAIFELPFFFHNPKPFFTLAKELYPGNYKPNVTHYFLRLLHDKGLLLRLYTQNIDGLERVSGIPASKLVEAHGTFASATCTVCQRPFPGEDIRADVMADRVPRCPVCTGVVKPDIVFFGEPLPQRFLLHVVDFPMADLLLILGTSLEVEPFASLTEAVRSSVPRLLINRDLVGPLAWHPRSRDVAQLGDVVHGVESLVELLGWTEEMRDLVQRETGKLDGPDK
Description: Activation of SIRT3 in human MDA-MB-231 cells assessed as increase in FdL deacetylation activity at 50 to 100 uM incubated for 3 hrs. In kind it is cell-based. The following applies: filed as activator, dose 50-100 µM. The method in brief:
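MDA-MB-231 cells (RPMI 1640, 10% FBS, 37 °C, 5% CO2) treated 3 h at 50 or 100 µM; 40 µg mitochondrial extract incubated with Fluor de Lys substrate 40 min 37 °C, then developer 10 min; fluorescence ex 360/em 460 nm, buffer background subtracted.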

Test [8] concerns the target T1, NAD-dependent protein deacetylase sirtuin-3, mitochondrial (Homo sapiens). Description: Activation of N-terminal his-tagged human SIRT3 (114 to 380 residues) expressed in Escherichia coli assessed as fold activation at 100 uM using ACS2-acK642 as substrate in presence of NAD+. Particulars: filed as activator. The method in brief: (§2)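 Coupled continuous enzymatic assay (nicotinamidase/GDH-linked): 1.5 µM purified Sirt3 with 50 µM ACS2-acK642 peptide and 100 µM NAD+, compound at 10 µM, 100 µM or titrated, 5% DMSO final; fold deacetylation versus no-compound control.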

The target is the same in test [9]. Description: Activation of STAT3 protein level in human MDA-MB-231 cells assessed as STAT3 protein expression incubated for 24 hrs by Western blotting. The class given is cell-based. The following applies: filed as activator.
Test [10] deals with T2, NAD-dependent protein deacetylase sirtuin-1 (Homo sapiens) (UniProt Q96EB6).
T2 sequence (whole entry): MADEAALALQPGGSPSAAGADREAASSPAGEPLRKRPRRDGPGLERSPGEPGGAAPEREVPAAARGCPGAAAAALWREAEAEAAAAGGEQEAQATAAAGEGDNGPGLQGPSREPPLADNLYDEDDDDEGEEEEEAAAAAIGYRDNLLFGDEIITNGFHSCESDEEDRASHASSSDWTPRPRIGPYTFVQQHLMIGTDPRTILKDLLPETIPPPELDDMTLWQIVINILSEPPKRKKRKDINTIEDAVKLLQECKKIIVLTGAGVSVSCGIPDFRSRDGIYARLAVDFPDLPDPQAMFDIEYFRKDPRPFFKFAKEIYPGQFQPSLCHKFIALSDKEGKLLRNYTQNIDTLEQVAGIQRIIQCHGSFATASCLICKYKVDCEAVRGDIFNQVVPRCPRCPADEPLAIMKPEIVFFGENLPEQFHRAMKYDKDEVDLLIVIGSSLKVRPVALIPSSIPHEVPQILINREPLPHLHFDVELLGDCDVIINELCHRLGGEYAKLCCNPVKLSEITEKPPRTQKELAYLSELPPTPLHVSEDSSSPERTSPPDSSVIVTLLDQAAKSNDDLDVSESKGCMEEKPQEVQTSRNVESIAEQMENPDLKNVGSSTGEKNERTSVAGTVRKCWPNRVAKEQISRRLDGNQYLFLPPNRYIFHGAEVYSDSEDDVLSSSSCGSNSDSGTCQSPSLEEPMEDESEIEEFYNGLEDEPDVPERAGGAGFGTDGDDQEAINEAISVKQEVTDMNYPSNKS
Kind of test: Activation of N-terminal his-tagged human SIRT1 expressed in Escherichia coli assessed as fold activation at 10 to 100 uM using p53-acK381 as substrate in presence of NAD+. Particulars: filed as activator, dose 10-100 µM. The method in brief: as §1

Test [11] deals with T1, NAD-dependent protein deacetylase sirtuin-3, mitochondrial (Homo sapiens). Description: Activation of SIRT3 in human MDA-MB-231 cells assessed as increase in GDH activity at 50 uM incubated for 8 hrs […]. The class given is cell-based. Particulars: filed as activator. The procedure, abridged:
(§3)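 MDA-MB-231 cells given 50 µM compound for 4 h, or 4 h then re-dosed for a further 4 h; 10^6 cells lysed, supernatant mixed with glutamate/developer mix, 3 min at 37 °C, absorbance 450 nm, buffer blank subtracted; means ± SD, Student's t-test.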

The target is the same in test [12]. Kind of test: Activation of N-terminal his-tagged human SIRT3 (114 to 380 residues) expressed in Escherichia coli at 100 uM using ACS2-acK642 as substrate in presence of NAD+ by Mass spectrometry assay relative to control. Particulars: filed as activator. The procedure, abridged:
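Mass-spectrometric deacetylation assay using coupled-assay components (1.5 µM Sirt3, 50 µM peptide, 100 µM NAD+, compound 100 µM) in 50 mM Na-phosphate pH 7.8 plus 0.05 µg/µL PNCA to remove nicotinamide; product and substrate peptides quantified.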

The target is the same in test [13]. Kind of test: Activation of SIRT3 in human MDA-MB-231 cells assessed as decrease in MnSOD-Lys68 acetylation level at 50 uM incubated for 16 hrs by Western blot analysis assay. In kind it is cell-based. Particulars: filed as activator. The procedure, abridged:
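MDA-MB-231 cells (wild-type and Sirt3-knockdown) treated with 50 µM; 50 µg whole-cell lysate protein run on SDS-PAGE, blotted to PVDF, probed with anti-MnSOD-acK68 and anti-MnSOD, ECL detection; each blot done in triplicate.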

For test [14], the target named is T3, NAD-dependent protein deacetylase sirtuin-3 (Mus musculus) (UniProt Q8R104).
T3 sequence (whole entry): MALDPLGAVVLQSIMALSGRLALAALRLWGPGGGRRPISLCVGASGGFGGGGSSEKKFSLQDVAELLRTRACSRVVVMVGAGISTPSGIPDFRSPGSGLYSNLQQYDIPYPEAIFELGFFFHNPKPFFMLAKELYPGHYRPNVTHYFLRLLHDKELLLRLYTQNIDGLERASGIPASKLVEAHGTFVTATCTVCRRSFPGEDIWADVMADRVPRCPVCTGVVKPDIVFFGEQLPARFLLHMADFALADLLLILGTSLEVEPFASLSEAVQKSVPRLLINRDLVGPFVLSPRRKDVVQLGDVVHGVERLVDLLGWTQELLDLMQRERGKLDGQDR
Kind of test: Activation of SIRT3 in mouse MEF cells assessed as fold increase in mitochondrial mass at 25 uM incubated for 24 hrs by MT-DR staining based FACS assay. In kind it is cell-based. Particulars: filed as activator. The method in brief: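 Wild-type and Sirt3 knock-out MEFs exposed to 25 µM compound for 24 h, then stained with 10 nM MitoTracker Deep Red for 30 min at 37 °C; mitochondrial mass by FACS; mean ± SD, n = 2.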
(A flow cytometer gives signals particle by particle.)

Test [15] addresses T2, NAD-dependent protein deacetylase sirtuin-1 (Homo sapiens). Kind of test: Activation of N-terminal his-tagged human SIRT1 expressed in Escherichia coli assessed as fold activation at 100 uM using p53-acK381 as substrate in presence of NAD+. The following applies: filed as activator. The procedure, abridged:
as §1

For test [16], the target named is T4, NAD-dependent protein deacetylase sirtuin-2 (Homo sapiens) (UniProt Q8IXJ6).
T4 sequence (whole entry): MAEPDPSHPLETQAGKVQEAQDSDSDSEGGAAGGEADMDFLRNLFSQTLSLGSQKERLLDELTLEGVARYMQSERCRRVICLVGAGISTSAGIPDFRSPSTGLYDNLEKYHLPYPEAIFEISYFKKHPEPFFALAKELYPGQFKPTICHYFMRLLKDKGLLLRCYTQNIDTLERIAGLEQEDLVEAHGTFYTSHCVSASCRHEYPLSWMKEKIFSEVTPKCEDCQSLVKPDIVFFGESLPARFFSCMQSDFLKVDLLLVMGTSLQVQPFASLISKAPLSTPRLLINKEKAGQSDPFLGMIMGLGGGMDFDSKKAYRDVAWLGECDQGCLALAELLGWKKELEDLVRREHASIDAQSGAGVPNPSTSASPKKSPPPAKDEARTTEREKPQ
Description: Activation of N-terminal SUMO-tagged human SIRT2 (43 to 356 residues) expressed in Escherichia coli assessed as deacetylation of substrate by measuring fold activation at 100 uM using acetylated alpha tubulin-K2 as substrate in presence of NAD+. Particulars: filed as activator. The method in brief:
as §1

In test [17] the target is T4, NAD-dependent protein deacetylase sirtuin-2 (Homo sapiens). Description: Activation of N-terminal SUMO-tagged human SIRT2 (43 to 356 residues) expressed in Escherichia coli assessed as deacetylation of substrate at 100 uM using acetylated alpha tubulin-K2 as substrate in presence of NAD+. Particulars: filed as activator. The method in brief: as §1
The target in test [18] is T1, NAD-dependent protein deacetylase sirtuin-3, mitochondrial (Homo sapiens). Description: Activation of N-terminal his-tagged human SIRT3 (114 to 380 residues) expressed in Escherichia coli assessed as fold activation at 10 to 100 uM using ACS2-acK642 as substrate in presence of NAD+. Particulars: filed as activator, dose 10-100 µM. The procedure, abridged: as §2
For test [19] the target is unchanged. Kind of test: Activation of SIRT3 in human MDA-MB-231 cells assessed as increase in GDH activity at 50 uM incubated for 4 hrs […]. The class given is cell-based. The following applies: filed as activator. The method in brief: as §3
Test [20] shares this target. Description: Activation of N-terminal his-tagged human SIRT3 (114 to 380 residues) expressed in Escherichia coli using ACS2-acK642 as substrate in presence of NAD+. The following applies: filed as activator. The method in brief: as §2
The target of test [21] is NAD-dependent protein deacylase sirtuin-5, mitochondrial (Homo sapiens) (UniProt Q9NXA8). Description: Activation of N-terminal his-tagged human SIRT5 (34 to 302 residues) expressed in Escherichia coli assessed as fold activation at more than 200 uM using CPS1-succ537 as substrate in presence of NAD+. The following applies: filed as activator. The method in brief:
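Sirt5 desuccinylation measured by coupled enzymatic assay: 1.5 µM enzyme, 50 µM CPS1-succK537 peptide, 100 µM NAD+, 5% DMSO final; compound titrated; fold activation relative to untreated reaction.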
Target sequence in this assay (Q9NXA8 37-310 limits assumed): as the sequence (Q9NXA8 37-310 limits assumed) above

Activity calls are given as the source filed them. The rule behind the calls is not given here.

On to `CCOC(=O)C1=CN(C(=O)c2ccccc2)C=C(C(=O)OCC)C1c1ccsc1`, for which the result in [1], in test [2], in [3], in test [4] and in [6] was Active. The fold change (FC) in test [5] came out at 3.
For `CCOC(=O)C1=CN(C(=O)c2ccccc2)C=C(C(=O)OCC)C1c1ccccc1`, the result in [7], in [9], in test [11] and in test [13] was Active. The fold change (FC) in test [8] was found to be 3.5; in [10] it was 1.5. The Activity in [12] stood at 300%.
On to `CCOC(=O)C1=CN(Cc2ccccc2)C=C(C(=O)OCC)C1c1cnc2ccccc2c1`, for which, in [14], the result was Active. Moreover, the fold change (FC) in test [10] stood at 1.5.
As to `CCOC(=O)C1=CN(C(=O)c2cc(OC)c(OC)c(OC)c2)C=C(C(=O)OCC)C1c1cccc(N)c1`, the figures for the fold change (FC) in test [15], in test [16] and in test [5] were 4, 2.5 and 3, respectively.
Regarding `CCOC(=O)C1=CN(C(=O)c2cc(OC)c(OC)c(OC)c2)C=C(C(=O)OCC)C1c1ccccc1`, the result in test [17], in test [19] and in test [20] was Active. In addition, the fold change (FC) in [18] and in test [21] was 5 each time. Further, in test [12], the Activity worked out at 400%.
